Laboratory results from ChEMBL document CHEMBL1158496, “Design and synthesis of 2-(3-benzo[b]thienyl)-6,7-methylenedioxyquinolin-4-one analogues as potent antitumor agents that inhibit tubulin assembly” (J Med Chem, 2009).
Active and inactive are the calls of the source. The rule behind the calls is not given here.

How the values were obtained:
[1] = Inhibition of tubulin polymerization
Procedure, shortened: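 Turbidimetric assembly assay. Tubulin 1.0 mg/mL (10 μM) preincubated 15 min at 30 °C with varying drug concentrations, without GTP. Samples then chilled, 0.4 mM GTP added, and turbidity followed for 20 min at 30 °C after a temperature jump from 0 °C.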

[2] = test system: HL-60; test: Cytotoxicity against human HL60 cells by MTT assay; type: functional, cell-based
Procedure, shortened: (§1)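 After compound treatment, cells washed once with PBS and incubated 2 h with MTT. Formazan dissolved in DMSO, absorbance read at 570 nm.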

[3] = test system: HCT-116; test: Cytotoxicity against human HCT116 cells by MTT assay; type: functional, cell-based; procedure, shortened: as §1
[4] = test system: A549; test: Cytotoxicity against human A549 cells by SRB assay; type: functional, cell-based
Procedure, shortened: (§2)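 Cells exposed to compound or DMSO for the stated periods, fixed with 10% TCA, then stained with 0.4% (w/v) SRB in 1% acetic acid. Unbound dye removed with 1% acetic acid, bound dye dissolved in 10 mM Trizma base, absorbance read at 515 nm.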

[5] = Cytotoxicity against human Hep3B cells by MTT assay; type: functional, cell-based, Hep 3B2; procedure, shortened: as §1
[6] = test system: KB; test: Cytotoxicity against human KB cells by SRB assay; type: functional, cell-based; procedure, shortened: as §2
[7] = Cytotoxicity against human KBVIN cells by SRB assay; type: functional, cell-based; procedure, shortened: as §2
[8] = test system: DU-145; test: Cytotoxicity against human DU145 cells by SRB assay; type: functional, cell-based; procedure, shortened: as §2
[9] = Displacement of [3H]colchicine from tubulin at 1 uM […]
Procedure, shortened: (§3)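 Tubulin (1.0 μM) incubated 10 min at 37 °C with 5.0 μM [3H]colchicine and inhibitor at 1.0 or 5.0 μM. At this time roughly 40–60% of maximal colchicine binding has occurred. Inhibition of radiolabel binding measured.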

[10] = Displacement of [3H]colchicine from tubulin at 5 uM by turbidimetry; procedure, shortened: as §3
[11] = test system: OVCAR-3; test: Antitumor activity against human OVCAR-3 cells xenografted in nude mouse dosed as ip once weekly for three courses; type: functional
[12] = test system: OVCAR-3; test: Antitumor activity against human OVCAR-3 cells xenografted in nude mouse assessed as life span extension at 200 mg/kg, ip once weekly for three courses; type: functional; details: route intraperitoneal
[13] = test system: OVCAR-3; test: Antitumor activity against human OVCAR-3 cells xenografted in nude mouse assessed as life span extension at 134 mg/kg, ip once weekly for three courses; type: functional; details: route intraperitoneal
[14] = test system: OVCAR-3; test: Antitumor activity against human OVCAR-3 cells xenografted in nude mouse assessed as life span extension at 79 mg/kg, ip once weekly for three courses; type: functional; details: route intraperitoneal
[15] = test system: HCC 2998; test: Cytotoxicity against human HCC2998 cells; type: functional, cell-based
[16] = test system: KM12; test: Cytotoxicity against human KM12 cells; type: functional, cell-based
[17] = test system: SF-539; test: Cytotoxicity against human SF539 cells; type: functional, cell-based
[18] = test system: SNB-75; test: Cytotoxicity against human SNB75 cells; type: functional, cell-based
[19] = test system: SK-MEL-5; test: Cytotoxicity against human SK-MEL-5 cells; type: functional, cell-based
[20] = test system: IGROV-1; test: Cytotoxicity against human IGROV1 cells; type: functional, cell-based
[21] = test system: OVCAR-3; test: Cytotoxicity against human OVCAR-3 cells; type: functional, cell-based

Structure (SMILES) | IC50 [1] | IC50 [2] | IC50 [3] | IC50 [4] | IC50 [5] | IC50 [6] | IC50 [7] | IC50 [8] | further results
Cc1cnc2nc(-c3csc4ccccc34)cc(O)c2c1 | 370 nM |  |  |  |  |  |  |  | 
O=c1cc(-c2cc3ccccc3s2)[nH]c2cc3c(cc12)OCO3 |  | > 1000 nM | > 1000 nM | > 1000 nM | > 1000 nM | > 1000 nM | > 1000 nM | > 1000 nM | 
O=c1cc(-c2ccccc2F)[nH]c2cc3c(cc12)OCO3 |  |  |  |  |  |  |  |  | MTD [11]: >200 mg/kg; Activity [12]: 124%; Activity [13]: 133%; Activity [14]: 79%
COc1cccc(-c2cc(O)c3cc(N4CCCC4)ccc3n2)c1 |  |  |  |  |  |  |  |  | MTD [11]: 25 mg/kg
Cc1c(-c2cccc3ccccc23)c(=O)[nH]c2cc3c(cc12)OCO3 |  | > 10000 nM | > 10000 nM |  | 4300 nM |  |  |  | 
COc1ccc(/C=C\c2cc(OC)c(OC)c(OC)c2)cc1O |  |  |  |  |  |  |  |  | Activity [9]: 91%
O=c1cc(-c2cccc3cc4ccccc4cc23)[nH]c2cc3c(cc12)OCO3 | > 40000 nM | 530 nM | 1600 nM |  | 2200 nM |  |  |  | 

Second part, led by results:

IC50 [1] | Structure (SMILES) | IC50 [2] | IC50 [3] | IC50 [4] | IC50 [5] | IC50 [6] | IC50 [7] | IC50 [8] | further results
> 4000 nM | O=c1cc(-c2cc3ccccc3o2)[nH]c2cc3c(cc12)OCO3 | > 1000 nM | > 1000 nM | > 1000 nM | > 1000 nM | > 1000 nM | > 1000 nM | > 1000 nM | 
> 40000 nM | O=c1cc(-c2ccc3ccccc3c2)[nH]c2cc3c(cc12)OCO3 | 500 nM | > 1000 nM | > 1000 nM | > 1000 nM | > 1000 nM | > 1000 nM | > 1000 nM | 
27000 nM | O=c1cc(-c2cccc3ncccc23)[nH]c2cc3c(cc12)OCO3 | > 10000 nM | > 10000 nM | > 10000 nM | > 10000 nM | > 10000 nM | > 10000 nM | > 10000 nM | 
640 nM | O=c1cc(-c2cccc3ccccc23)[nH]c2cc3c(cc12)OCO3 | 70 nM | 70 nM | 130 nM | 70 nM | 130 nM | 190 nM | 130 nM | Activity [9]: 33%; Activity [10]: 67%
580 nM | O=c1cc(-c2coc3ccccc23)[nH]c2cc3c(cc12)OCO3 | 30 nM | 50 nM | 2980 nM | 90 nM | 1050 nM | 590 nM | 1870 nM | Activity [9]: 39%; Activity [10]: 51%; Activity [15]: Active; Activity [16]: Active; Activity [17]: Active; Activity [18]: Active; Activity [19]: Active; Activity [20]: Active; Activity [21]: Active
> 4000 nM | O=c1cc(-c2cnc3ccccc3c2)[nH]c2cc3c(cc12)OCO3 | > 100 nM | > 100 nM | > 100 nM | > 100 nM | > 100 nM | > 100 nM | > 100 nM | 
> 40000 nM | O=c1cc(-c2ccc3ccccc3n2)[nH]c2cc3c(cc12)OCO3 | > 5000 nM | > 5000 nM | > 5000 nM | > 5000 nM | > 5000 nM | > 5000 nM | > 5000 nM | 
> 40000 nM | O=c1cc(-c2ccnc3ccccc23)[nH]c2cc3c(cc12)OCO3 | > 5000 nM | > 5000 nM | > 5000 nM | > 5000 nM | > 5000 nM | > 5000 nM | > 5000 nM | 
760 nM | O=c1cc(-c2csc3ccccc23)[nH]c2cc3c(cc12)OCO3 | 170 nM | 140 nM | > 250 nM | 60 nM | > 250 nM | > 250 nM | > 250 nM | Activity [9]: 25%; Activity [10]: 61%
